In assay [1] the target is Stromelysin-2 (Homo sapiens) (UniProt P09238). The assay can be described thus: Inhibition of human recombinant MMP10 at 200 uM by HxBPyne probe-based competitive activity based protein profiling assay in presence of 5 uM HxBpane competitor. Summed up: (§1)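 Recombinant enzyme at 0.5 μM final in mouse liver soluble proteome (1 mg protein/mL in PBS). HxBPyne probe cocktail 0.5 μM total final, with inhibitor 200 μM or DMSO. Preincubated 30 min on ice, then UV 365 nm for 1 h on ice. Rhodamine-azide click chemistry, 1 h RT in dark. SDS-PAGE with in-gel fluorescence; band intensity given as % of DMSO control.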
Chain of Stromelysin-2 (Homo sapiens) (P09238 99-476 limits assumed): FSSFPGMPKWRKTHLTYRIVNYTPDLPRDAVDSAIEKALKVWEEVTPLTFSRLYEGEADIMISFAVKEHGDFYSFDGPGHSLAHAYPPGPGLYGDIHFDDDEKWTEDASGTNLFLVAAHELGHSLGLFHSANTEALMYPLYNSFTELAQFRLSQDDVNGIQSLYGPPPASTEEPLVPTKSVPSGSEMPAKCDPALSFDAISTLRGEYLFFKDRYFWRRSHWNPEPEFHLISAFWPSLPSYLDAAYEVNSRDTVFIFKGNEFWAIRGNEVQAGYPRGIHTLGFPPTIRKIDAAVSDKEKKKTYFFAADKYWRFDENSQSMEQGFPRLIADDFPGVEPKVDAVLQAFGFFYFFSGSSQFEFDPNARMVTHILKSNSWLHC

Assay [2] has as its target T1, Neutrophil collagenase (Homo sapiens, UniProt P22894). Nature of the assay: Inhibition of human recombinant MMP8 at 200 uM by HxBPyne probe-based competitive activity based protein profiling assay in presence of 5 uM HxBpane competitor. Summed up: as §1
Assay [3] addresses T2, A disintegrin and metalloproteinase with thrombospondin motifs 5 (Homo sapiens) (UniProt Q9UNA0).
T2 sequence (whole entry): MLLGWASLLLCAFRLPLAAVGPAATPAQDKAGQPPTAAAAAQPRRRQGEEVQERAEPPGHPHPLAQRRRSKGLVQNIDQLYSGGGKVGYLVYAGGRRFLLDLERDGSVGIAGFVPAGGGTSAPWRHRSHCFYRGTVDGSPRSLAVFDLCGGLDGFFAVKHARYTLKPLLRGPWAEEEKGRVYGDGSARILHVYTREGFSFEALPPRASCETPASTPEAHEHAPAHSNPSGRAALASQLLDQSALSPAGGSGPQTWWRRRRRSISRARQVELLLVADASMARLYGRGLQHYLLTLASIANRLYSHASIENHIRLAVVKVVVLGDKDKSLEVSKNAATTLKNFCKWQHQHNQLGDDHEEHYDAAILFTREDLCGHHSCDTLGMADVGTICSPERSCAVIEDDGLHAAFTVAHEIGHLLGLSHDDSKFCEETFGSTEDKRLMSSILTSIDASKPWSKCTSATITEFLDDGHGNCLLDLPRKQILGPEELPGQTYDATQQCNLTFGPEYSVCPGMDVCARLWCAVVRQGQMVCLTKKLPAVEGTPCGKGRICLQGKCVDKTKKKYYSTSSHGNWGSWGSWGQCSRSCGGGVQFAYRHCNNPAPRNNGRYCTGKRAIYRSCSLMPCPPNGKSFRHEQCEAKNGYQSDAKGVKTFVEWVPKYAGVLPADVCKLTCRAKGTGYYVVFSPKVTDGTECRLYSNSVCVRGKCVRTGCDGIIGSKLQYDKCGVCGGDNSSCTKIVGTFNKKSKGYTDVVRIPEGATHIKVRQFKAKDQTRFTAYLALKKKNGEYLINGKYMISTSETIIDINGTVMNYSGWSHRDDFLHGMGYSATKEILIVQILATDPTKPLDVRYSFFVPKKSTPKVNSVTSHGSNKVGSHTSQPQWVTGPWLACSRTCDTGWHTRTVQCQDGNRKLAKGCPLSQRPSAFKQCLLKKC
Nature of the assay: Inhibition of human recombinant ADAMTS5 at 200 uM by HxBPyne probe-based competitive activity based protein profiling assay in presence of 5 uM HxBpane competitor. In outline:
as §1

Assay [4] deals with A disintegrin and metalloproteinase with thrombospondin motifs 1 (Homo sapiens) (UniProt Q9UHI8). The assay can be described thus: Inhibition of human recombinant ADAMTS1 at 200 uM by HxBPyne probe-based competitive activity based protein profiling assay in presence of 5 uM HxBpane competitor. In outline:
as §1

For assay [5], the target named is Disintegrin and metalloproteinase domain-containing protein 10 (Homo sapiens) (UniProt O14672). Nature of the assay: Inhibition of human recombinant ADAM10 at 200 uM by HxBPyne probe-based competitive activity based protein profiling assay in presence of 5 uM HxBpane competitor. Summed up:
as §1

Assay [6] has as its target Matrix metalloproteinase-14 (Homo sapiens) (UniProt P50281). The assay can be described thus: Inhibition of human recombinant MMP14 at 200 uM by HxBPyne probe-based competitive activity based protein profiling assay in presence of 5 uM HxBpane competitor. Summed up: as §1
Assay [7] concerns the target T3, Collagenase 3 (Homo sapiens, UniProt P45452). Nature of the assay: Inhibition of human recombinant MMP13 by fluorogenic substrate assay.
For assay [8], the target named is Matrix metalloproteinase-15 (Homo sapiens) (UniProt P51511). The assay can be described thus: Inhibition of human recombinant MMP15 at 200 uM by HxBPyne probe-based competitive activity based protein profiling assay in presence of 5 uM HxBpane competitor. In outline: as §1
Chain of Matrix metalloproteinase-15 (Homo sapiens) (P51511 132-669 limits assumed): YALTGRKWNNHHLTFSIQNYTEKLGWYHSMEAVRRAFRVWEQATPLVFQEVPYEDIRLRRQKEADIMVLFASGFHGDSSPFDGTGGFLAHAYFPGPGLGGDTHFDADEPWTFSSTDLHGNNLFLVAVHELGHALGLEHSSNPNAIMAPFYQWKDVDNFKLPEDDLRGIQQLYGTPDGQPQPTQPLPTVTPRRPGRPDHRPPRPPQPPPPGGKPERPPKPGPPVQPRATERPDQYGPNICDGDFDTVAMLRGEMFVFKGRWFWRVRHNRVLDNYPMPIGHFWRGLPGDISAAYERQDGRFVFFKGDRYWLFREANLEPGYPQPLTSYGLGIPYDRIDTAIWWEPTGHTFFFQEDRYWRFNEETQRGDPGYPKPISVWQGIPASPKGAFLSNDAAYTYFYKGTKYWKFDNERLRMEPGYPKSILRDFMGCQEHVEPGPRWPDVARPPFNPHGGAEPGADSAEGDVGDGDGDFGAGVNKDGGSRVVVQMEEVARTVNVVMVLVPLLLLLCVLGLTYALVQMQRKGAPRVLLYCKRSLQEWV
The target of assay [9] is T1, Neutrophil collagenase. Nature of the assay: Inhibition of human recombinant MMP8 by fluorogenic substrate assay. In outline:
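Enzyme (MMP8 6 nM, MMP9 2 nM, MMP13 1.5 nM final) preincubated with inhibitor 30 min in 50 mM HEPES pH 7.5, 10 mM CaCl2, 0.05% Brij-35, at RT. Mca-PLGL-Dpa-AR-NH2 added at 5 μM; fluorescence (ex 328/em 393 nm) read each minute for 10 min. Initial rates by linear least squares; IC50 from variable-slope sigmoidal fit. Triplicate; mean with 95% CI.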
Target sequence in this assay (P22894 whole entry): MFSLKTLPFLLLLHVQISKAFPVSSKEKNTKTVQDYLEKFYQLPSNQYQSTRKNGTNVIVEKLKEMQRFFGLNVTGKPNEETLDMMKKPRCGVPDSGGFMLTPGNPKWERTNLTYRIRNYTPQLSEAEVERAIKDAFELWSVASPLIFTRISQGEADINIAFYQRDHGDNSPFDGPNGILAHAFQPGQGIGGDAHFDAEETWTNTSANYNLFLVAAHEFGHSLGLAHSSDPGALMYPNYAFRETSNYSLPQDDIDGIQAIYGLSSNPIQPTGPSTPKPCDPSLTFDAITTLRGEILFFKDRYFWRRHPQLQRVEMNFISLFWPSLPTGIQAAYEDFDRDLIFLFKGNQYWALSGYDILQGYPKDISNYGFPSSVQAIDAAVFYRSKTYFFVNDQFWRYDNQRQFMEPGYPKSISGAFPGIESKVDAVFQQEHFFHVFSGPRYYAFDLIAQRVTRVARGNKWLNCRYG

Assay [10] addresses Interstitial collagenase (Homo sapiens) (UniProt P03956). Nature of the assay: Inhibition of human recombinant MMP1 at 200 uM by HxBPyne probe-based competitive activity based protein profiling assay in presence of 5 uM HxBpane competitor. In outline: as §1
In assay [11] the target is Disintegrin and metalloproteinase domain-containing protein 12 (Homo sapiens) (UniProt O43184). The assay can be described thus: Inhibition of human recombinant ADAM12 at 200 uM by HxBPyne probe-based competitive activity based protein profiling assay in presence of 200 uM HxBpane competitor. In outline:
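Metalloprotease at 1.6 μM final in PBS, without liver proteome. HxBPyne probe cocktail 20 μM final, with inhibitor 200 μM or DMSO. Preincubated 30 min on ice, then irradiated 365 nm for 1 h on ice. Rhodamine-azide click chemistry, then SDS-PAGE and in-gel fluorescence scanning. Integrated band intensity expressed as % of DMSO control.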

The target of assay [12] is A disintegrin and metalloproteinase with thrombospondin motifs 4 (Homo sapiens) (UniProt O75173). Nature of the assay: Inhibition of human recombinant ADAMTS4 at 200 uM by HxBP-Rh probe-based competitive activity based protein profiling assay in presence of 200 uM HxBP-alkyne. Summed up: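 Enzyme 0.5 μM final, in PBS (ADAMTS4, neprilysin) or in 1 mg/mL mouse liver soluble proteome (MMP9). HxBP-Rh probe 0.5 μM final with 200 μM inhibitor or DMSO. Preincubated 30 min on ice, UV 365 nm 1 h on ice. Deglycosylated with PNGase F, then SDS-PAGE with fluorescence scanning. Activity given relative to DMSO control.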

Assay [13] deals with T3, Collagenase 3. The assay can be described thus: Inhibition of human recombinant MMP13 by HxBPyne probe-based competitive activity based protein profiling assay.
Assay [14] has as its target Matrilysin (Homo sapiens) (UniProt P09237). Nature of the assay: Inhibition of human recombinant MMP7 at 200 uM by HxBPyne probe-based competitive activity based protein profiling assay in presence of 5 uM HxBpane competitor. In outline:
as §1

For assay [15], the target named is Stromelysin-1 (Homo sapiens) (UniProt P08254). The assay can be described thus: Inhibition of human recombinant MMP3 at 200 uM by HxBPyne probe-based competitive activity based protein profiling assay in presence of 5 uM HxBpane competitor. In outline: as §1
Chain of Stromelysin-1 (Homo sapiens) (P08254 100-477 limits assumed): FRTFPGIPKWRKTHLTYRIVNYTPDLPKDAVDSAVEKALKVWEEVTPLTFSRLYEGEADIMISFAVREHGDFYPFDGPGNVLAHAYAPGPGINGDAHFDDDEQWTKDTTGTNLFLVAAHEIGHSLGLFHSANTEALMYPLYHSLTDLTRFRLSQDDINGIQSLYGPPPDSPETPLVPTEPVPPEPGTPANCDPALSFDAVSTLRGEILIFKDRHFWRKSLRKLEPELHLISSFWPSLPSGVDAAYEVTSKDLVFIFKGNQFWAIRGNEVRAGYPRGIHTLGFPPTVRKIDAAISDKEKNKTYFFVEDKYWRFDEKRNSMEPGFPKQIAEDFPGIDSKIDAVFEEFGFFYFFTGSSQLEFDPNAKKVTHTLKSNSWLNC

Calls of active or inactive are those of the source. The rule behind the calls is not given here.

Chain of Interstitial collagenase (Homo sapiens) (P03956 whole entry, the tested form may be a part): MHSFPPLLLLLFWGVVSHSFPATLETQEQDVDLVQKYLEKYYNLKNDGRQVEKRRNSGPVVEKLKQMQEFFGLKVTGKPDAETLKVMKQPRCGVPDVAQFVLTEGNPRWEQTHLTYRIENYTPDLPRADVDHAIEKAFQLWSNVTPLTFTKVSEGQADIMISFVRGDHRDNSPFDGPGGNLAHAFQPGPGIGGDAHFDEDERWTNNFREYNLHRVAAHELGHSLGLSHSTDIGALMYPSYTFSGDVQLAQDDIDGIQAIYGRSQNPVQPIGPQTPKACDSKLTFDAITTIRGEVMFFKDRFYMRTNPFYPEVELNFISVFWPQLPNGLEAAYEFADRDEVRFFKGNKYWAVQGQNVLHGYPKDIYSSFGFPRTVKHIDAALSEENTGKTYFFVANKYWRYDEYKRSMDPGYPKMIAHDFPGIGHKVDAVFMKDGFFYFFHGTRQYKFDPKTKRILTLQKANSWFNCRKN
Chain of Disintegrin and metalloproteinase domain-containing protein 10 (Homo sapiens) (O14672 whole entry, the tested form may be a part): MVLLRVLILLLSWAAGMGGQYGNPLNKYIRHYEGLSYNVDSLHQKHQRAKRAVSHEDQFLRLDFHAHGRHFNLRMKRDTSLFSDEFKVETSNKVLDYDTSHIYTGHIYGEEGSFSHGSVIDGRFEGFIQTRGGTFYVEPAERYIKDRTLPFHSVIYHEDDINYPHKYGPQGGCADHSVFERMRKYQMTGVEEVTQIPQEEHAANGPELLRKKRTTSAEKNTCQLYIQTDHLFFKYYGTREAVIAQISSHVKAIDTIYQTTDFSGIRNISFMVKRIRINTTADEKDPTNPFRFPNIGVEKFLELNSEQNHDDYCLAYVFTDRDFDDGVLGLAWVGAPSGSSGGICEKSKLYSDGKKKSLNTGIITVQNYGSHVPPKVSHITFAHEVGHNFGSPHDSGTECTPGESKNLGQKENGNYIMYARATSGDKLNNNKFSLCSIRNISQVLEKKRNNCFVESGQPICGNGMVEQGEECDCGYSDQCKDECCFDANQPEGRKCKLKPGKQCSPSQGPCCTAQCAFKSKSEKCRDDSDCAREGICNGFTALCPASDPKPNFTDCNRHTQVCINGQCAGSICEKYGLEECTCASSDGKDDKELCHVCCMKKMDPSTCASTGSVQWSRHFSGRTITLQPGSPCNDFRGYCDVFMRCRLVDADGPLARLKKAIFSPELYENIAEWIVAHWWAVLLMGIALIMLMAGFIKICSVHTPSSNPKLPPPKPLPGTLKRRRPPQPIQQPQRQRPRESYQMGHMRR
Chain of Disintegrin and metalloproteinase domain-containing protein 12 (Homo sapiens) (O43184 whole entry, the tested form may be a part): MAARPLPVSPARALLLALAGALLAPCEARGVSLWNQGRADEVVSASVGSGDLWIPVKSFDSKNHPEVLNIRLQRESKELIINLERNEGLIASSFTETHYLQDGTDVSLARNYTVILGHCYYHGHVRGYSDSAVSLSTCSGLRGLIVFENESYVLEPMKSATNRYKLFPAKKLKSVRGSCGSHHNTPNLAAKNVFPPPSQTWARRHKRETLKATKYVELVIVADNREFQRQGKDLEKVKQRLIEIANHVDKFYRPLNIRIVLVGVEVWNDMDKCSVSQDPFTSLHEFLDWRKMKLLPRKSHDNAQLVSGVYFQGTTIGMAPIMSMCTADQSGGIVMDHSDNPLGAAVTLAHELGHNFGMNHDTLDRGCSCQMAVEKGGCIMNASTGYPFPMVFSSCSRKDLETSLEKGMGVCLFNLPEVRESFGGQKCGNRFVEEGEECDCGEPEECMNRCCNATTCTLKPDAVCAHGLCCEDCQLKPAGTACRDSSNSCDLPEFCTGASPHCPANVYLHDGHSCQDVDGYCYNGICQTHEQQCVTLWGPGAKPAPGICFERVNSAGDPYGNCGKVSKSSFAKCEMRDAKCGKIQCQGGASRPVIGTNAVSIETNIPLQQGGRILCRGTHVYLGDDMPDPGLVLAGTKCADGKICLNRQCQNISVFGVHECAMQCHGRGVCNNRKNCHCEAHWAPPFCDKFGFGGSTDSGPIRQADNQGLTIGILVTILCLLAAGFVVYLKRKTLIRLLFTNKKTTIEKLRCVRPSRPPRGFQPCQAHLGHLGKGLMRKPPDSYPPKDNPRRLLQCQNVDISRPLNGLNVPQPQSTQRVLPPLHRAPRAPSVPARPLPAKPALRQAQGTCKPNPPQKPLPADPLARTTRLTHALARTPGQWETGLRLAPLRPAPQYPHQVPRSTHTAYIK
Chain of A disintegrin and metalloproteinase with thrombospondin motifs 1 (Homo sapiens) (Q9UHI8 whole entry): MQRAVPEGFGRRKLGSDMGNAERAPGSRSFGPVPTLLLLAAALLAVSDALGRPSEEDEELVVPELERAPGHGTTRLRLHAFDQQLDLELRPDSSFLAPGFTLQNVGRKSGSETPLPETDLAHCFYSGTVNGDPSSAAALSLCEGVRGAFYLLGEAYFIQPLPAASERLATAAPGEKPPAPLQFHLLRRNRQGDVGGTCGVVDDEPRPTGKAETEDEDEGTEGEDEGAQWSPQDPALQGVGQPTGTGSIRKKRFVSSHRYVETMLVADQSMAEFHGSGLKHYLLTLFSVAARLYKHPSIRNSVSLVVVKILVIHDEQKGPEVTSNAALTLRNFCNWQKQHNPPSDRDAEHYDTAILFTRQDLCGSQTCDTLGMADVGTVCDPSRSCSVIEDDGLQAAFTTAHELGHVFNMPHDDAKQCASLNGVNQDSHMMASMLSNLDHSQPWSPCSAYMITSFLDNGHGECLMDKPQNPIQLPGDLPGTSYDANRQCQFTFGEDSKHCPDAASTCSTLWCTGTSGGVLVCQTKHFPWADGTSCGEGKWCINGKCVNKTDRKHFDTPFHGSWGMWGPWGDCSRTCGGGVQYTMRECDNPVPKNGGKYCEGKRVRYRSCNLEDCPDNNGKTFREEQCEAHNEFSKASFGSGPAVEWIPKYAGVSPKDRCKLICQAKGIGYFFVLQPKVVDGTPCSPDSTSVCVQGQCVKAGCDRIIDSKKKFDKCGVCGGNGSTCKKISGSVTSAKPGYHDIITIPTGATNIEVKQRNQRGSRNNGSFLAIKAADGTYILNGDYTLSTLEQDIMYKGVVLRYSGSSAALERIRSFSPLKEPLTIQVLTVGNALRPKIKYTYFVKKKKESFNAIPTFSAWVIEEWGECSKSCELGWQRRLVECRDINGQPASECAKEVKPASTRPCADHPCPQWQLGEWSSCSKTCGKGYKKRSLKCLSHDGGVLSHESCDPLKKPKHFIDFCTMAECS

The term IC50 denotes the concentration needed to halve the response being measured. For the molecule `Oc1nc(SCc2ccc(Cl)cc2)nc2c1CCC2`, the outcome in [1], in assay [2], in assay [3], in assay [4], in assay [5] and in [6] was inactive. Also, the outcome in [8], in [10], in assay [11], in [12], in [14] and in assay [15] was inactive. Also, the IC50 in assay [7] was 0.92 µM; in [9], > 100 µM; in [13], 3.8 µM.
For the molecule `COc1ccc(CSc2nc(C)cc(O)n2)cc1`, the outcome in [1], in [2], in assay [3], in assay [4], in assay [5] and in assay [6] was inactive. In addition, the result in assay [8], in assay [10], in assay [11], in assay [12], in assay [14] and in assay [15] was inactive. Moreover, the IC50 in assay [7] was 1.6 µM; in assay [9], > 100 µM; in [13] it was 20 µM.
